Measurements published in publication PMC4894453 (Scientific Reports, 2014).
Converted amounts (≈) assume the structure as drawn. “Also recorded” adds a separate entry of the source.

Assays:
[1] = test system: methicillin-resistant Staphylococcus aureus N315; test: MIC, microbroth dilution, MRSA; format: cell-based; conditions: Staphylococcus aureus, MRSA, read-out: MIC against Gram-positive bacteria, MRSA
Procedure, shortened: (§1)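 CLSI microbroth dilution in Mueller-Hinton broth. Test compound at final 200–0.1 μg/ml, diluted from 10 mg/ml DMSO stocks. Plates incubated 18–20 h. MIC is the lowest concentration preventing visible growth.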

[2] = test system: Streptococcus pyogenes ATCC 700294; test: MIC, microbroth dilution, Streptococcus pyogenes; format: cell-based; conditions: Streptococcus pyogenes, ATCC700294, read-out: MIC against Gram-positive bacteria, SP
[3] = test system: Vero cells (kidney epithelial cells; ATCC CCL-81); test: Cytotoxicity, CellTiter-Glo viability; format: cell-based; conditions: Cytotox IC50/MIC against methicillin-susceptible S. aureus Newman
Procedure, shortened: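 Vero kidney epithelial cells exposed 72 h to test compound (final 200–0.1 μg/ml in DMEM; diluted from 10 mg/ml DMSO stocks). Viability read by CellTiter-Glo luminescence. IC50 is the concentration giving 50% viability loss, from curve fitting. Selectivity index is the cytotoxic IC50 divided by the MIC against S. aureus Newman.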

[4] = test system: Bacillus subtilis ATCC 23857; test: MIC, microbroth dilution, Bacillus subtilis; format: cell-based; conditions: Bacillus subtilis, ATCC23857, read-out: MIC against Gram-positive bacteria, BS
Procedure, shortened: as §1

[5] = test system: Enterococcus faecalis ATCC 33186; test: MIC, microbroth dilution, Enterococcus faecalis; format: cell-based; conditions: Enterococcus faecalis, ATCC33186, read-out: MIC against Gram-positive bacteria, EF, Enterococcus faecalis ATCC 33186; Mueller-Hinton broth, 18–20 h
[6] = test system: Bacillus anthracis sterne; test: microbe, parasite or virus in culture; format: cell-based; conditions: Bacillus anthracis, read-out: MIC against Gram-positive bacteria, BA
[7] = test system: Clostridium difficile BAA 1803; test: MIC, microbroth dilution, anaerobic, Clostridium difficile; format: cell-based; conditions: for MIC: Clostridioides difficile, BAA1803, 24 h, read-out: MIC against Gram-positive bacteria, CD, Clostridium difficile BAA 1803, Brain-heart infusion broth, 24 h, anaerobic
[8] = test system: Streptococcus pneumoniae R6; test: MIC, microbroth dilution, Streptococcus pneumoniae; format: cell-based; conditions: Streptococcus pneumoniae, R6, read-out: MIC against Gram-positive bacteria, SPn
Procedure, shortened: as §1

[9] = test system: methicillin-susceptible Staphylococcus aureus Newman; test: MIC, microbroth dilution, MSSA; format: cell-based; conditions: for MIC against Gram-positive bacteria, MSSA: S. aureus Newman, 18–20 h; for fold improvement in activity over reutericyclin: S. aureus, strain not given
Procedure, shortened: as §1

[10] = test system: panel of clinical relevant Gram-positive pathogens; test: MIC, statements over the Gram-positive panel; format: cell-based; conditions: read-out: MIC over the Gram-positive panel
S. aureus Newman [11] = test: Membrane potential by flow cytometry with DiOC2; format: cell-based, Staphylococcus aureus; conditions: 10 μM, 30 min, DiOC2(3)
Procedure, shortened: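 Exponential-phase S. aureus Newman (OD600 ≈ 0.3, Mueller-Hinton II broth) treated with test compound at 100, 10 or 1 μM for 30 min at 37°C. Cells stained 5 min with 30 μM DiOC2(3) and run on flow cytometry (10,000 events, 488 nm excitation, green and red emission). Red/green fluorescence ratio histograms compared. CCCP was the positive control; at least two independent samples.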

S. aureus Newman [12] = test: Membrane permeability by flow cytometry with propidium iodide; format: cell-based, Staphylococcus aureus; conditions: 10 μM, 30 min, concentrations causing dissipation of the membrane potential
Procedure, shortened: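 S. aureus Newman grown in Mueller-Hinton II broth to OD600 ≈ 0.3 and exposed to test compound at 10 μM for 30 min. Propidium iodide (10 μM) added for 10 min in the dark. Flow cytometry: 10,000 events, 488 nm excitation, red fluorescence; event histograms compared. Thioridazine at 100 μg/mL served as positive control.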

Compound	MIC [1]	MIC [2]	Selectivity index [3]	MIC [4]	MIC [5]	MIC [6]	MIC [7]	MIC [8]	MIC against Gram-positive bacteria, MSSA [9]	MIC [10]	dissipation of the membrane potential (S. aureus Newman [11])	fold improvement in activity over reutericyclin [9]	fold improvement in activity over reutericyclin ([7]; C. difficile)	physical integrity of the S. aureus membrane (propidium iodide uptake) (S. aureus Newman [12])
CCCCCCC/C=C/C(=O)N1C(=O)/C(=C(/C)O)C(=O)C1CCC(=O)O (centres unmarked) [Compound 16, 3-((Z)-1-((E)-dec-2-enoyl)-4-(1-hydroxyethylidene)-3,5-dioxopyrrolidin-2-yl)propanoic acid]	> 200 µg/mL	50 µg/mL (≈ 137 µM)	1	50 µg/mL (≈ 137 µM)	25 µg/mL (≈ 68.4 µM)	> 200 µg/mL	> 64 µg/mL	25 µg/mL (≈ 68.4 µM)						
CCCCCCC/C=C/C(=O)N1C(=O)/C(=C(\O)c2ccccc2)C(=O)C1CC(C)C (centres unmarked) [Compound 7, (Z)-1-((E)-dec-2-enoyl)-3-(hydroxy(phenyl)methylene)-5-isobutylpyrrolidine-2,4-dione]	< 0.1 µg/mL	12.5 µg/mL (≈ 30.4 µM)	>125	0.78 µg/mL (≈ 1.9 µM)	0.39 µg/mL (≈ 0.948 µM)	> 200 µg/mL	0.75 µg/mL (≈ 1.82 µM)	12.5 µg/mL (≈ 30.4 µM)	<0.1 µg/mL	< 1 µg/mL				
CCCCCCC/C=C/C(=O)N1C(=O)/C(=C(\O)C2CCNCC2)C(=O)C1CC(C)C (centres unmarked) [Compound 9, (Z)-1-((E)-dec-2-enoyl)-3-(hydroxy(piperidin-4-yl)methylene)-5-isobutylpyrrolidine-2,4-dione]	50 µg/mL (≈ 119 µM)	100 µg/mL (≈ 239 µM)	2	12.5 µg/mL (≈ 29.9 µM)	50 µg/mL (≈ 119 µM)	12.5 µg/mL (≈ 29.9 µM)	8 µg/mL (≈ 19.1 µM)	50 µg/mL (≈ 119 µM)			reduced their ability to dissipate the membrane potential			
CCCCCCC/C=C/C(=O)N1C(=O)/C(=C(\O)CCCC)C(=O)C1CC(C)C (centres unmarked) [Compound 6, (Z)-1-((E)-dec-2-enoyl)-3-(1-hydroxypentylidene)-5-isobutylpyrrolidine-2,4-dione]	< 0.1 µg/mL	3.13 µg/mL (≈ 7.99 µM)	>58	0.39 µg/mL (≈ 0.996 µM)	0.2 µg/mL (≈ 0.511 µM)	0.39 µg/mL (≈ 0.996 µM)	< 0.03 µg/mL	3.13 µg/mL (≈ 7.99 µM)		< 1 µg/mL	slightly lower than reutericyclin; also recorded: did not rapidly dissipate the membrane potential	> 4 fold	> 3 fold	did not disrupt the physical integrity
N#CC(C#N)=NNc1cccc(Cl)c1 [CCCP, carbonyl cyanide m-chlorophenyl hydrazone, reference compound]											complete dissipation of the membrane potential			
CCCCCCC/C=C/C(=O)N1C(=O)/C(=C(/C)O)C(=O)C1CCCCN (centres unmarked) [Compound 17, (Z)-5-(4-aminobutyl)-1-((E)-dec-2-enoyl)-3-(1-hydroxyethylidene)pyrrolidine-2,4-dione]	200 µg/mL (≈ 549 µM)	> 200 µg/mL	1	> 200 µg/mL	50 µg/mL (≈ 137 µM)	> 200 µg/mL	> 64 µg/mL	> 200 µg/mL			reduced their ability to dissipate the membrane potential			
CCCCCCC/C=C/C(=O)N1C(=O)/C(=C(/C)O)C(=O)C1Cc1ccc(OC(C)(C)C)cc1 (centres unmarked) [Compound 20, (Z)-5-(4-(tert-butoxy)benzyl)-1-((E)-dec-2-enoyl)-3-(1-hydroxyethylidene)pyrrolidine-2,4-dione]	< 0.1 µg/mL	12.5 µg/mL (≈ 27.4 µM)	>115	1.56 µg/mL (≈ 3.42 µM)	0.78 µg/mL (≈ 1.71 µM)	200 µg/mL (≈ 439 µM)	0.25 µg/mL (≈ 0.549 µM)	6.25 µg/mL (≈ 13.7 µM)	<0.1 µg/mL			> 4 fold		
CCCCCCC/C=C/C(=O)N1C(=O)/C(=C(/C)O)C(=O)C1CO (centres unmarked) [Compound 15, (Z)-1-((E)-dec-2-enoyl)-3-(1-hydroxyethylidene)-5-(hydroxymethyl)pyrrolidine-2,4-dione]	> 200 µg/mL	50 µg/mL (≈ 155 µM)	1	200 µg/mL (≈ 618 µM)	100 µg/mL (≈ 309 µM)	> 200 µg/mL	64 µg/mL (≈ 198 µM)	100 µg/mL (≈ 309 µM)						
